# GASC1 inh: KDM4C (human) demethylase inhibition; inhibition, % at 12.5 µM; GST-KDM4C 2-372, H3K9me3 peptide, LANCE TR-FRET; actives 0.15% (n = 96,000);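 active = mean replicate inhibition above about 25%, with at least 55% of replicates also reaching it, limit read from the data, passing the limit was not always enough; inconclusive = only one of those two conditions met; inactive = neither condition met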
# Target sequence (Q9H3R0 2-372 limits assumed): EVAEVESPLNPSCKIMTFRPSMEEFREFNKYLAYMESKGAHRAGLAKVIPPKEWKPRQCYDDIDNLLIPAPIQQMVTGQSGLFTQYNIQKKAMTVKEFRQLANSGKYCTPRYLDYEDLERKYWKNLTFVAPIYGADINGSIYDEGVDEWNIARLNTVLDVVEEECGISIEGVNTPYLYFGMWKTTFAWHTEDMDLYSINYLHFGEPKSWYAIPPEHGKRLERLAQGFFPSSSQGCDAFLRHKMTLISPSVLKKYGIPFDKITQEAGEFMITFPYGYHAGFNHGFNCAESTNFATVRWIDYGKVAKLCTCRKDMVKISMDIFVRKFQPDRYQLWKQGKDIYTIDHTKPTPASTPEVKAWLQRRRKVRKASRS
#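 Material: N-terminal GST-fused human GASC-1 (KDM4C) fragment, residues 2-372. Input: 10 nM enzyme. Incubation: enzyme reaction 30 min, then detection 60 min, both room temperature. Doses: one test concentration per compound. Read-out basis: inhibition from TR-FRET ratio decrease. Detection: LANCE TR-FRET, excitation 340 nm, emissions 618 and 671 nm.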
# IDH1 R132H inh: blocks human IDH1 R132H reductase activity. O75874. diaphorase/resazurin fluorescence, 60 min. inhibition, % at 10 µM. actives 0.18% (n = 70,000); in the data active = inhibition above about 34%; inconclusive = no clear call, values can overlap the other calls; inactive = below about 11%;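 note: 0% = DMSO and 100% = no enzyme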
# T cruzi growth: blocks T. cruzi growth in NIH3T3 culture; T. cruzi beta-gal in NIH3T3, GalScreen luminescence, 90 h; inhibition, % at 8.34 µM; actives 5.9% (n = 77,000); AID 624255;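 active = mean inhibition above about 93%, with at least 55% of replicates each passing it, limit read from the data, passing the limit was not always enough; inconclusive = only one of those two conditions holds; inactive = neither condition holds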
# Pf Dd2 inh: P. falciparum Dd2 growth inhibition; activity change, % at 10 µM; SYBR Green, 72 h; active compounds read low; actives 2.3% (n = 94,000); in the data active = activity change below about -80%; inconclusive = no clear call, values can overlap the other calls
# Starred values were filed as active, the others as inactive; u = inconclusive; x = no result shown; ! = a repeat was not active. The list is not random: actives were taken first. Their share in the collection is about 5.9%.
SMILES,GASC1 inh,IDH1 R132H inh,T cruzi growth,Pf Dd2 inh
CO[C@@H]1CN(C)C(=O)c2ccc(NC(=O)c3nc4ccccc4s3)cc2OC[C@@H](C)N(Cc2ccccc2)C[C@H]1C,-1,-1,x,-96*
OC[C@@H]1[C@H](c2ccc(-c3ccc(F)cc3)cc2)[C@@H](CNC2CCCC2)N1CCC(F)(F)F,-1,x,x,-97*
Cc1cc(C(=O)Nc2cccc3c2O[C@@H](CN(C)S(C)(=O)=O)[C@@H](C)CN([C@@H](C)CO)C3=O)n(C)n1,0,x,61,-9
N#C[C@@H]1[C@H](c2ccccc2-c2ccc(F)cc2)[C@H](CO)N1C(=O)NC1CCCC1,0,x,x,-92*
COc1ccc(C#Cc2ccc([C@@H]3[C@H](CO)N4CCCCN(C(=O)Nc5ccccc5F)C[C@@H]34)cc2)cc1,-3,x,39,-82*
C[C@@H]1CN([C@@H](C)CO)C(=O)c2cccc(NC(=O)Nc3ccc(C(F)(F)F)cc3)c2O[C@H]1CN(C)C(=O)Nc1cccc2ccccc12,1,1,88,-88*
COc1ccc(-c2ccc([C@@H]3[C@H]4CN(C(=O)NC(C)C)CC(=O)N4[C@H]3CO)cc2)cc1,0,x,x,-87*
Cc1sc2nc3scc(CC(=O)NCCO)n3c(=O)c2c1C,x,0,x,x
COc1ccc(Cl)cc1NC1=NC2CS(=O)(=O)CC2S1 (stereo not given),x,0,x,x
CO[C@H]1CN(C)C(=O)c2ccc(NC(=O)Nc3cc(Cl)cc(Cl)c3)cc2OC[C@H](C)NC[C@H]1C,x,0,-7,-89*
O=C(Nc1ccccc1)N1CCCCN2[C@@H](CO)[C@H](c3ccc(C#Cc4cccnc4)cc3)[C@@H]2C1,-1,x,5,-83*
COc1ccc(S(=O)(=O)N(C)CC(=O)NC2CCCCC2)cc1C,x,0,x,x
COc1ccc(C#Cc2ccc3c(c2)[C@H]2[C@H](CCN2Cc2ccncc2)[C@H](CO)N3)cc1,-1,x,x,-94*
C[C@@H]1CCCCO[C@H](CN(C)Cc2ccc(C(F)(F)F)cc2)[C@H](C)CN([C@@H](C)CO)C(=O)c2cc(NC(=O)c3ccncc3)ccc2O1,0,x,90,-21
CCCC#Cc1cnc2c(c1)C(=O)N([C@@H](C)CO)C[C@H](C)[C@@H](CN(C)C(=O)Cc1ccncc1)O2,-1,51*,44,-35
O=C(CCCCCCC(=O)Nc1ccccc1O)N/N=C/c1ccc(F)c(Oc2ccccc2)c1,x,0,x,x
C[C@@H]1CN([C@H](C)CO)S(=O)(=O)c2ccc(Br)cc2O[C@H]1CN(C)Cc1ccncc1,3,42*,95,-27
O=C(Nc1ccc2c(c1)[C@@H]1C[C@H](CC(=O)N3CCc4ccccc4C3)O[C@@H](CO)[C@@H]1O2)Nc1ccccc1F,-7,0,x,-27
O=C(CC1CC1)N1CC[C@@H]2[C@H](CO)Nc3ccc(-c4cccc(F)c4)cc3[C@@H]21,0,x,4,-14
O=C(CCSc1nc2ccccc2s1)N1CCOCC1,x,0,x,x
C[C@@H]1CN([C@H](C)CO)S(=O)(=O)c2ccc(C#Cc3ccncc3)cc2O[C@H]1CN(C)S(=O)(=O)c1ccc(F)cc1,-9,0,107,-86*
COc1ccc(NC(=O)Nc2ccc3c(c2)C(=O)N([C@@H](C)CO)C[C@H](C)[C@H](CN(C)CC2CCCCC2)OCCCC[C@H](C)O3)cc1,-1,1,68,-84*
Cc1ccc(S(=O)(=O)N(C)C[C@@H]2OCCCC[C@@H](C)Oc3ccc(NC(=O)NC4CCCCC4)cc3C(=O)N([C@@H](C)CO)C[C@@H]2C)cc1,0,x,61,-86*
C[C@@H]1CN([C@H](C)CO)C(=O)c2cccc(NC(=O)c3ccc(-c4nccs4)cc3)c2O[C@H]1CN(C)Cc1ccccc1,1,0,67,-19
Cc1cc(C)c(C)c(OCC(=O)NCc2cccnc2)c1,x,4,x,x
SMILES,GASC1 inh,IDH1 R132H inh,T cruzi growth,Pf Dd2 inh
Cc1ccccc1S(=O)(=O)N1[C@H](C#N)[C@@H](c2ccc(-c3ccc(F)cc3)cc2)[C@@H]1CO,0,x,84,-14
C[C@@H]1CCCCO[C@@H](CN(C)C(=O)Nc2ccc(C(F)(F)F)cc2)[C@@H](C)CN([C@H](C)CO)C(=O)c2cc(NC(=O)Nc3ccc(F)cc3)ccc2O1,-1,-1,x,-71
O=C(CSc1nc2sc3c(c2c(=O)n1C1CCCCC1)CCCC3)Nc1ccccc1,x,3,x,x
COc1c(O)c(C(=O)/C=C\c2ccccc2)c(OC)c(OC)c1OC,x,-1,x,x
CN(C)CC(=O)N1C[C@@H]2N[C@H](C1)C2c1ccc(/C=C/c2ccccc2)cc1 (stereo not given in full),-1,x,x,-91*!
CC(C)c1ccc2oc(-c3ccc(Cl)c(NC(=O)COc4ccc([N+](=O)[O-])cc4)c3)nc2c1,x,0,x,x
Cc1ccccc1S(=O)(=O)N1[C@H](CO)[C@@H](c2ccc(C#CC3CCCCC3)cc2)[C@@H]1C#N,-3,x,90,-83*
CCS(=O)(=O)N1CCCCN2[C@H](C1)[C@@H](c1ccc(C#Cc3ccccn3)cc1)[C@@H]2CO,0,x,95,26
C[C@@H]1CN([C@H](C)CO)C(=O)c2cc(NC(=O)NC3CCCCC3)ccc2O[C@@H](C)CCCCO[C@@H]1CN(C)C(=O)Nc1ccccc1,0,x,33,-81*
Cc1ccc(-c2ccc3c(c2)O[C@H](CN(C)Cc2ccccn2)[C@@H](C)CN([C@H](C)CO)S3(=O)=O)cc1,2,0,91,-40
C[C@H]1CN([C@@H](C)CO)C(=O)CCCn2nncc2CO[C@@H]1CN(C)C(=O)Nc1ccc(N2CCCCC2)cc1,1,x,8,-90*!
C=CCN1C(=O)[C@@]2(O[C@@H](CCn3cc(CCO)nn3)[C@H]([Si](C)(C)c3ccc(OC)cc3)[C@H]2C)c2cc(NC(=O)c3ccc(OC)cc3)ccc21,x,66*,x,x
C[C@H]1CN([C@@H](C)CO)S(=O)(=O)c2ccc(C#Cc3ccccc3)cc2O[C@H]1CN(C)C(=O)Cc1ccccn1,1,-1,69,-86*
Cc1noc(C)c1S(=O)(=O)Nc1ccc2c(c1)CC(=O)N([C@@H](C)CO)C[C@@H](C)[C@@H](CN(C)Cc1ccc(C(=O)Nc3ccccc3N)cc1)O2,1,x,x,-93*
COc1ccc(C#Cc2ccc3c(c2)O[C@H](CN(C)C(=O)Nc2cccc(OC)c2)[C@@H](C)CN([C@H](C)CO)S3(=O)=O)cc1,-7,x,68,-81*
CCC(C)c1cnc(Cc2ccccc2)c(=O)[nH]1 (stereo not given),x,0,x,x
C[C@H](CO)N1C[C@H](C)[C@H](CN(C)Cc2cccnc2)Oc2cc(-c3ccccc3F)ccc2S1(=O)=O,0,8,87,-2
C[C@H](CO)N1C[C@H](C)[C@@H](CN(C)Cc2ccc(C(F)(F)F)cc2)Oc2c(NC(=O)CCCCCC(=O)Nc3ccccc3N)cccc2C1=O,-3,x,x,-89*

# High-throughput results as filed in PubChem BioAssay.
